This is one part of a sample in which hits are shown more often than they occur.
ALR inh – inhibitors of human ALR sulfhydryl oxidase, primary screen, biochemical, H2O2 detection, HRP-luminol luminescence, single point; FAD-linked sulfhydryl oxidase ALR (Homo sapiens), P55789; purified ALR, DTT oxidation; actives 3.8% (n = 290,000); inhibition, % (no concentration beside the values);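 active means mean replicate inhibition above about 79%, with every replicate also reaching it, limit read from the data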
Target sequence (P55789 whole entry, looked up): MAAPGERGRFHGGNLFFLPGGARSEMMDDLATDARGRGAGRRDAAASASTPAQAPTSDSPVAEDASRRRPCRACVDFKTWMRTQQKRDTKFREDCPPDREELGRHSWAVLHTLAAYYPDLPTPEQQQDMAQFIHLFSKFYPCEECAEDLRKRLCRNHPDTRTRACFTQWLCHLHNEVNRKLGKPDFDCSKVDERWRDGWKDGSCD
Glyco luc inh – increase of ERlucT glycosylation luciferase signal, primary screen, N-linked glycosylation inhibitor project, D54 ERlucT cells, luminescence, set 2 | D54 ERlucT glycosylation luciferase reporter, 24 h; percent of 100 nM tunicamycin response | reporter increase, % at 12.5 µM | actives 0.23% (n = 360,000);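 active means mean luciferase reporter signal, scaled so untreated is 0 and the glycosylation-blocking control 100, at or above a set limit in every replicate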;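 further: luciferase carries N-glycosylation sites so blocking glycosylation raises the light; 0% = median of neutral control wells and 100% = median of 100 nM tunicamycin wells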
T cell HTS – modulators of CD8 T cell-vesicle binding, primary screen, mouse 2C CD8+ T cells, flow cytometry. 2C CD8+ T cell-vesicle binding; stronger effect = lower value. response (vesicle binding), % at 7 µM. actives 0.068% (n = 330,000);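 active means response, share of CD8 T cells binding vesicles, and their 90th percentile fluorescence all below set limits, cut at about 80% in these data, passing the limit was not always enough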;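 further: values below 100% mean blocked vesicle binding to the CD8+ T cells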
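Assay system: 2C TCR transgenic mouse naive CD8+ T cells, MACS-purified | Read-out: CD8+ gate FL2 mean fluorescence as % of same-row positive control | Signal: High-throughput flow cytometry with anti-B7-1 and anti-CD8 staining | Timing: Binding step 1.5 h, 37 °C, antibody labelling 20 min, ice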
An asterisk follows results filed as active; ! = not confirmed by another sample.

What do the screens show for `COCCCNC(=S)NNC(=S)Nc1cccc(Cl)c1`?
ALR inh: 78*; Glyco luc inh: -1; T cell HTS: 285

How did CCOC(=O)/C=C/C(=O)Nc1nccs1 do in these assays?
ALR inh: 17; Glyco luc inh: -7; T cell HTS: 222

How did COc1ccccc1OS(=O)(=O)c1ccc(NC(C)=O)cc1 do in these assays?
Glyco luc inh: 1; T cell HTS: 874

How did CN1C(=O)NC(c2ccc(O)cc2)C2=C1CN(c1ccccc1)C2=O (stereo not given) do in these assays?
ALR inh: -5; Glyco luc inh: 0; T cell HTS: 152

What do the screens show for `CC(=O)NC1=C(N(C)C2CCS(=O)(=O)C2)C(=O)c2ccccc2C1=O` (stereo not given)?
ALR inh: 7; Glyco luc inh: 11; T cell HTS: 254

Results for CCCCN=c1scc(-c2ccc3c(c2)NC(=O)CO3)n1N=C1CCCC1 ?
ALR inh: 11; Glyco luc inh: -6; T cell HTS: 366

What do the screens show for `Cc1ccc(C(=O)CN(CCC(=O)O)C(=O)c2ccncc2)cc1`?
ALR inh: -1; Glyco luc inh: 2; T cell HTS: 133

Results for CCC(C)CCN1C(N(C)C)=NC[C@@H]1CC(C)C (stereo not given in full) ?
Glyco luc inh: 0; T cell HTS: 187

What do the screens show for `CCc1ccc(NC(=S)NC2CCN(Cc3ccccc3)CC2)cc1`?
ALR inh: 96*; Glyco luc inh: -5; T cell HTS: 433

Results for Cc1cc(=O)[nH]c2ccc(S(=O)(=O)Nc3ccc(O)cc3)cc12 ?
ALR inh: 99*; Glyco luc inh: 2; T cell HTS: 300

What do the screens show for `COc1ccc(-c2nnc(SCC(=O)N3CCCC3)o2)cc1OC`?
ALR inh: -4; T cell HTS: 309

Results for CC1(C)CC(=O)C/C(=N/Nc2nc3ccccc3s2)C1 ?
Glyco luc inh: -11; T cell HTS: 126

Results for C/C(=N\Nc1nc2ccccc2[nH]1)c1ccc2c(c1)OCO2 ?
ALR inh: 100*; Glyco luc inh: -3; T cell HTS: 193

What do the screens show for `COCC1CCN(C(=O)C2CCC(=O)N(C3CCCCCC3)C2)CC1` (stereo not given)?
ALR inh: -12; Glyco luc inh: 4; T cell HTS: 506

What do the screens show for `CCCCc1ccc(NC(=O)CSc2nc(=O)n(CCN(C)C)c3c2CCC3)cc1`?
ALR inh: 98*; Glyco luc inh: 5; T cell HTS: 207

Results for O=C(O)c1ccc(CNC(=O)c2ccccc2NC(=O)c2ccc([N+](=O)[O-])cc2)cc1 ?
ALR inh: -6; Glyco luc inh: 1; T cell HTS: 110

How did CC(C)Cn1c(N)c(C(=O)COC(=O)c2ccc(Br)cc2)c(=O)n(C)c1=O do in these assays?
ALR inh: 2; Glyco luc inh: 0; T cell HTS: 416

Results for CC(=O)Nc1ccc(N=Nc2ccc(O)cc2)cc1 ?
ALR inh: 99*; Glyco luc inh: -12; T cell HTS: 214

What do the screens show for `COc1cc(/C=C2/SC(=S)N(CC(=O)O)C2=O)ccc1OC(=O)c1ccco1`?
ALR inh: 98*; Glyco luc inh: -4; T cell HTS: 373

How did COc1cccc2c(N/N=C/c3ccccc3)cc(C)nc12 do in these assays?
ALR inh: 87*; Glyco luc inh: -2; T cell HTS: 399

What do the screens show for `O=C(Nc1ccccc1N1CCCC1)c1cc(S(=O)(=O)N2CCOCC2)ccc1Cl`?
ALR inh: 49; Glyco luc inh: -1; T cell HTS: 476

How did Cc1[nH]c(=S)sc1Cc1ccc(Cl)c(Cl)c1 do in these assays?
ALR inh: 96*; T cell HTS: 339

How did CN(C)C(=O)/C(=C\c1ccncc1)NC(=O)c1ccccc1 do in these assays?
ALR inh: 4; Glyco luc inh: 0; T cell HTS: 272

How did CN(C)c1ccc(N/C=C/C(=O)C(C)(C)C)cc1 do in these assays?
ALR inh: 99*; Glyco luc inh: 4; T cell HTS: 188

Results for Cc1cccc(N2C(=O)C(O)=C(C(=O)c3cccs3)C2c2ccccc2)n1 (stereo not given) ?
ALR inh: -17; Glyco luc inh: 0; T cell HTS: 133

Results for CCOc1ccccc1N(CC(=O)NC1CCCC1)C(=O)CNC(=O)c1cccs1 ?
Glyco luc inh: 0; T cell HTS: 442

Results for Nn1c(SCc2cn3cc(Cl)ccc3n2)nnc1-c1ccncc1 ?
ALR inh: 98*; Glyco luc inh: 8; T cell HTS: 180

How did CN(/C(=N/S(=O)(=O)c1cccs1)c1ccccc1)c1ccccc1 do in these assays?
ALR inh: -2; Glyco luc inh: -1; T cell HTS: 93

How did CCOC(=O)NC1Cc2ccccc2C1Sc1ccccn1 (stereo not given) do in these assays?
ALR inh: 1; Glyco luc inh: 0; T cell HTS: 213

What do the screens show for `O=C(O)c1ccc2c(=O)n3c(nc2c1)/C(=C/c1cccc(Cl)c1Cl)CCCC3`?
ALR inh: 97*; Glyco luc inh: 5; T cell HTS: 210

How did COc1ccc(/C=N/NC(=O)c2ccn[nH]2)cc1COc1ccc(Cl)cc1 do in these assays?
ALR inh: 0; Glyco luc inh: -5; T cell HTS: 218

What do the screens show for `CN1CCC(N(C)C(=O)c2ccccc2F)CC1`?
Glyco luc inh: 1; T cell HTS: 177

What do the screens show for `CC1(C(=O)NS(=O)(=O)c2cccs2)CCN1C(=O)c1ccccc1CCc1ccccc1` (stereo not given)?
Glyco luc inh: 0

What do the screens show for `COc1ccc(S(=O)(=O)n2nc(OC(=O)c3ccccc3)cc2N)cc1`?
Glyco luc inh: 2; T cell HTS: 353

Results for CCOn1c(=O)c(-c2cc3ccccc3o2)[n+]([O-])c2ccccc21 ?
ALR inh: 93*; Glyco luc inh: -2; T cell HTS: 315

What do the screens show for `O=C(COC(=O)c1ccccc1Cc1ccccc1)NC1CCS(=O)(=O)C1` (stereo not given)?
ALR inh: 13; Glyco luc inh: -1; T cell HTS: inactive

What do the screens show for `Brc1ccc(C2=CSC3=NCCN23)cc1`?
Glyco luc inh: 1; T cell HTS: 645

How did Cc1ccc(S(=O)(=O)CCNC(=O)Cc2ccccc2)cc1 do in these assays?
ALR inh: 1; Glyco luc inh: 1; T cell HTS: 140

What do the screens show for `Cc1ccc(-c2nc(CS(=O)(=O)CC(=O)N3CCCCCC3)c(C)o2)cc1`?
ALR inh: 95*; Glyco luc inh: 1; T cell HTS: 296
